Common to all, as to type: functional
Test [1] concerns Rattus norvegicus. Briefly: Antiallergic activity against passive cutaneous anaphylaxis (PCA) in male Sprague-Dawley rats after 3.0 mg/kg oral administration. The procedure, abridged: (§1)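 IgE antiserum raised in male Sprague-Dawley rats (ca. 200 g) by immunization with Ascaris suum extract (2 then 0.2 mg protein), bled 2 weeks after the second dose. Recipients got 0.05 mL diluted antiserum intracutaneously on the back. Blued area (product of two diameters) was read at 30 min.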

For test [2], the system named is Rattus norvegicus. Briefly: Antiallergic activity against passive cutaneous anaphylaxis (PCA) in male Sprague-Dawley rats after 10.0 mg/kg oral administration;not statistically significant. The procedure, abridged:
as §1

The subject of test [3] is Rattus norvegicus. Briefly: Antiallergic activity against passive cutaneous anaphylaxis (PCA) in male Sprague-Dawley rats after 3.0 mg/kg oral administration;not statistically significant. In short, it runs like this:
as §1

Test [4] relates to Rattus norvegicus. Briefly: Antiallergic activity against passive cutaneous anaphylaxis (PCA) in male Sprague-Dawley rats after 0.3 mg/kg oral administration;p<0.1. The procedure, abridged: as §1
The test system of test [5] is Rattus norvegicus. Kind of test: Antiallergic activity against passive cutaneous anaphylaxis (PCA) in male Sprague-Dawley rats after 1.0 mg/kg oral administration. In short, it runs like this:
as §1

Test [6] deals with Rattus norvegicus. Briefly: Antiallergic activity against passive cutaneous anaphylaxis (PCA) in male Sprague-Dawley rats after 0.3 mg/kg oral administration. The procedure, abridged:
as §1

Test [7] has as its system Rattus norvegicus. Briefly: Antiallergic activity against passive cutaneous anaphylaxis (PCA) in male Sprague-Dawley rats after 3.0 mg/kg oral administration;p<0.1. In short, it runs like this: as §1
Test [8] concerns Rattus norvegicus. Kind of test: Inhibition of passive cutaneous anaphylaxis in male Sprague-Dawley rats following 1 mg/kg p.o. administration; Not significant. Particulars: route oral. In short, it runs like this:
as §1

Broadly, the inhibition in vivo is how much of the control response was suppressed. A low value points to a weak effect. In test [1], `COc1cc(C(=O)Nc2nn[nH]n2)nc(-c2cc(OC)c(OC)c(OC)c2)c1` showed an inhibition in vivo at 3 mg/kg of 0%. Further, testing at 10 mg/kg in test [2] gave an inhibition in vivo of 25%.

`COc1cc(C(=O)Nc2nn[nH]n2)nc(-c2ccc([N+](=O)[O-])cc2)c1` came in with an inhibition in vivo at 10 mg/kg in test [2] of 6%.

Take `COc1cc(-c2cccc(C(=O)Nc3nn[nH]n3)n2)cc(OC)c1OC`: in test [2], the inhibition in vivo at 10 mg/kg turned out to be 45%. In test [3], 3 mg/kg produced 15% inhibition in vivo.

In test [1], `CCc1ccc(-c2cc(Cl)cc(C(=O)Nc3nn[nH]n3)n2)cc1` came in with an inhibition in vivo at 3 mg/kg of 100%. For the same molecule, the inhibition in vivo at 0.3 mg/kg in test [4] was 13%. The molecule further returned an inhibition in vivo at 1 mg/kg in test [5] of 49%.

For the molecule `COc1cc(C(=O)Nc2nn[nH]n2)nc(-c2ccccc2Cl)c1`, the inhibition in vivo at 10 mg/kg in test [2] amounted to 17%.

Take `CCCCc1cc(C(=O)Nc2nn[nH]n2)nc(-c2ccc(N)cc2)c1`: in test [6], the inhibition in vivo at 0.3 mg/kg amounted to 41%. Also, at 1 mg/kg the inhibition in vivo in test [5] was 81%.

In test [6], `COc1cc(C(=O)Nc2nn[nH]n2)nc(-c2ccc(N(C)C)cc2)c1` showed an inhibition in vivo at 0.3 mg/kg of 29%. The same molecule showed an inhibition in vivo at 3 mg/kg in test [1] of 100%. At 1 mg/kg the inhibition in vivo in test [5] was 64%.

As for `CC(C)Cc1cc(C(=O)Nc2nn[nH]n2)nc(-c2ccccc2)c1`, 10 mg/kg produced 11% inhibition in vivo in test [2].

In turn, `CCCCc1ccc(-c2cc(CC(C)C)cc(C(=O)Nc3nn[nH]n3)n2)cc1` yielded an inhibition in vivo at 10 mg/kg in test [2] of 13%. This molecule registered an inhibition in vivo at 3 mg/kg in test [3] of 3%.

Regarding `CCCc1ccc(-c2cc(Cl)cc(C(=O)Nc3nn[nH]n3)n2)cc1`, the inhibition in vivo at 0.3 mg/kg in test [6] was determined as 42%. This molecule also came in with an inhibition in vivo at 1 mg/kg in test [5] of 78%.

The molecule `Cc1ccc(-c2cc(C(C)C)cc(C(=O)Nc3nn[nH]n3)n2)cc1` had an inhibition in vivo at 3 mg/kg in test [7] of 42%. In test [8], this molecule had an inhibition in vivo at 1 mg/kg of 20%.

On to `Cc1ccc(-c2cc(C)cc(C(=O)Nc3nn[nH]n3)n2)cc1`, for which the inhibition in vivo at 0.3 mg/kg in test [6] is 51%. In test [1], this molecule had an inhibition in vivo at 3 mg/kg of 100%. Besides, in test [5], the inhibition in vivo at 1 mg/kg came to 80%.

`COc1cccc(-c2cc(Cl)cc(C(=O)Nc3nn[nH]n3)n2)c1`: in test [6], the inhibition in vivo at 0.3 mg/kg is 32%. In test [1], 3 mg/kg produced 95% inhibition in vivo. Further, in test [5], the inhibition in vivo at 1 mg/kg is 51%.

Regarding `COc1cc(C(=O)Nc2nn[nH]n2)nc(-c2ccccc2OC)c1`, in test [1], 3 mg/kg produced 68% inhibition in vivo. Besides, the inhibition in vivo at 0.3 mg/kg in test [4] was determined as 35%. In addition, the inhibition in vivo at 1 mg/kg in test [8] was determined as 41%.

Regarding `CCOc1cc(C(=O)Nc2nn[nH]n2)nc(-c2ccccc2)c1`, the inhibition in vivo at 3 mg/kg in test [7] is 51%. The molecule further gave an inhibition in vivo at 1 mg/kg in test [8] of 29%.

Molecule `Cc1cc(C(=O)Nc2nn[nH]n2)nc(-c2ccc(N)cc2)c1` registered an inhibition in vivo at 3 mg/kg in test [1] of 100%. For the same molecule, 0.3 mg/kg produced 54% inhibition in vivo in test [4]. The molecule further returned an inhibition in vivo at 1 mg/kg in test [5] of 75%.

Molecule `Nc1ccc(-c2cc(Cl)cc(C(=O)Nc3nn[nH]n3)n2)cc1` had an inhibition in vivo at 0.3 mg/kg in test [6] of 39%. The inhibition in vivo at 3 mg/kg in test [1] was 100%. This molecule registered an inhibition in vivo at 1 mg/kg in test [5] of 100%.

`CCc1ccc(-c2cc(OC)cc(C(=O)Nc3nn[nH]n3)n2)cc1`: in test [6], the inhibition in vivo at 0.3 mg/kg was 23%. The molecule also yielded an inhibition in vivo at 1 mg/kg in test [5] of 43%.

Consider `O=C(Nc1nn[nH]n1)c1cc(Cl)cc(-c2ccc([N+](=O)[O-])cc2)n1`, for which, in test [2], 10 mg/kg produced 48% inhibition in vivo. In test [3], the inhibition in vivo at 3 mg/kg amounted to 23%.

`CCOc1cc(C(=O)Nc2nn[nH]n2)nc(-c2ccc(N(CC)CC)cc2)c1` yielded an inhibition in vivo at 0.3 mg/kg in test [6] of 44%. In test [5], this molecule registered an inhibition in vivo at 1 mg/kg of 66%.

The molecule `CCc1ccc(-c2cccc(C(=O)Nc3nn[nH]n3)n2)cc1` came in with an inhibition in vivo at 0.3 mg/kg in test [4] of 14%. The molecule also showed an inhibition in vivo at 1 mg/kg in test [8] of 39%.

In the case of `Cc1ccccc1-c1cc(Cl)cc(C(=O)Nc2nn[nH]n2)n1`, 10 mg/kg produced 24% inhibition in vivo in test [2].

As for `COc1ccc(-c2cc(Cl)cc(C(=O)Nc3nn[nH]n3)n2)cc1`, 0.3 mg/kg produced 40% inhibition in vivo in test [6]. In test [1], this molecule gave an inhibition in vivo at 3 mg/kg of 100%. In addition, in test [5], the inhibition in vivo at 1 mg/kg was 43%.

(Values after ChEMBL document CHEMBL1122378, “Antiallergic agents. 2. N-(1H-tetrazol-5-yl)-6-phenyl-2-pyridinecarboxamides” (1983).)
